Legend:
[1] = target: T1, Protein kinase C epsilon type (Homo sapiens, UniProt Q02156); assay: Binding affinity to PKCepsilon C1B subdomain after 1 hr by fluorescence quenching analysis
T1 sequence (Q02156 whole entry): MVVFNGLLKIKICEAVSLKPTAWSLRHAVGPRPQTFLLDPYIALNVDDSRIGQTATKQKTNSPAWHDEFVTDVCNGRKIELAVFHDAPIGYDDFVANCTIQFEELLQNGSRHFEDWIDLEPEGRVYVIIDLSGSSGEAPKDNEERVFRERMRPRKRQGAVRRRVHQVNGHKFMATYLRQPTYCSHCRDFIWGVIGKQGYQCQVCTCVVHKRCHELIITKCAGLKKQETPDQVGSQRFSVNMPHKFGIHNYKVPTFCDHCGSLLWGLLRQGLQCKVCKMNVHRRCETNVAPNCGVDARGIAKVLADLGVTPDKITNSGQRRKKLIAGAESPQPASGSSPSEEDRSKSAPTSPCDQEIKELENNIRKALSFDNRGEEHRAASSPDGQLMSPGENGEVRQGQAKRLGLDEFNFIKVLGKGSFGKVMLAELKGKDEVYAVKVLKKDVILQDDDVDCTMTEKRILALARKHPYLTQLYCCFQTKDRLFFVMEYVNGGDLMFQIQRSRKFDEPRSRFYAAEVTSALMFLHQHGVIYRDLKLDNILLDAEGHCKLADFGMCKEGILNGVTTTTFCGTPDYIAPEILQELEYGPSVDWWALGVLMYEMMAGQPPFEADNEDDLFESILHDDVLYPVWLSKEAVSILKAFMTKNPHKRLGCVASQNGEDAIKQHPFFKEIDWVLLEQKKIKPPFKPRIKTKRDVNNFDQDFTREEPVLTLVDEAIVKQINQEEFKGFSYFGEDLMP
Summary of the method: (§1)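 Purified C1B subdomain of PKC delta, epsilon or theta was titrated with ligand in 50 mM Tris, 150 mM NaCl, 2 mM DTT, ZnSO4, pH 7.2, at 25 °C. Intrinsic fluorescence was excited at 280 nm and emission recorded from 300–550 nm. (F0−F)/F at 350 nm was plotted against ligand concentration, and the curve was fitted to a modified Hill equation to give EC50 and Hill coefficient.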

[2] = target: Protein kinase C delta type (Homo sapiens, UniProt Q05655); assay: Binding affinity to PKCdelta C1B subdomain after 1 hr by fluorescence quenching analysis; summary of the method: as §1
Protein kinase C delta type, sequence (Q05655 whole entry): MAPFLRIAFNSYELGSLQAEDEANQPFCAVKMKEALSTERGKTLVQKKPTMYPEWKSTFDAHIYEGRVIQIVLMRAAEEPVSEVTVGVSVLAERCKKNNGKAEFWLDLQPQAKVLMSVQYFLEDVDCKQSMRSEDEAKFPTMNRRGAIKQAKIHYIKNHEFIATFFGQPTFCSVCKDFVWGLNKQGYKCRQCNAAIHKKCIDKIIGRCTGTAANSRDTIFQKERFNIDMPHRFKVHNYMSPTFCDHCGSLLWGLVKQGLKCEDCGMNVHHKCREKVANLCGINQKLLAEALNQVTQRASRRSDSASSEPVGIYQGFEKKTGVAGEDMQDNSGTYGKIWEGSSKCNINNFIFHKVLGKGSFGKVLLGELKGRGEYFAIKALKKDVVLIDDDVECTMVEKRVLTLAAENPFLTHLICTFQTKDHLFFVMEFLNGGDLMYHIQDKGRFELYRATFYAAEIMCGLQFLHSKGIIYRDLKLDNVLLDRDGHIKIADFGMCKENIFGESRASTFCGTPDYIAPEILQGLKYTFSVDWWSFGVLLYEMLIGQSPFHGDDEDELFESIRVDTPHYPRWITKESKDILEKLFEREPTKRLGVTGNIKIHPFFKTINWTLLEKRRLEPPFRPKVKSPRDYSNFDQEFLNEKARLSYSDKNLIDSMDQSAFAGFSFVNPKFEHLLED

[3] = target: Protein kinase C theta type (Homo sapiens, UniProt Q04759); assay: Binding affinity to PKCtheta C1B subdomain after 1 hr by fluorescence quenching analysis; summary of the method: as §1
Protein kinase C theta type, sequence (Q04759 whole entry): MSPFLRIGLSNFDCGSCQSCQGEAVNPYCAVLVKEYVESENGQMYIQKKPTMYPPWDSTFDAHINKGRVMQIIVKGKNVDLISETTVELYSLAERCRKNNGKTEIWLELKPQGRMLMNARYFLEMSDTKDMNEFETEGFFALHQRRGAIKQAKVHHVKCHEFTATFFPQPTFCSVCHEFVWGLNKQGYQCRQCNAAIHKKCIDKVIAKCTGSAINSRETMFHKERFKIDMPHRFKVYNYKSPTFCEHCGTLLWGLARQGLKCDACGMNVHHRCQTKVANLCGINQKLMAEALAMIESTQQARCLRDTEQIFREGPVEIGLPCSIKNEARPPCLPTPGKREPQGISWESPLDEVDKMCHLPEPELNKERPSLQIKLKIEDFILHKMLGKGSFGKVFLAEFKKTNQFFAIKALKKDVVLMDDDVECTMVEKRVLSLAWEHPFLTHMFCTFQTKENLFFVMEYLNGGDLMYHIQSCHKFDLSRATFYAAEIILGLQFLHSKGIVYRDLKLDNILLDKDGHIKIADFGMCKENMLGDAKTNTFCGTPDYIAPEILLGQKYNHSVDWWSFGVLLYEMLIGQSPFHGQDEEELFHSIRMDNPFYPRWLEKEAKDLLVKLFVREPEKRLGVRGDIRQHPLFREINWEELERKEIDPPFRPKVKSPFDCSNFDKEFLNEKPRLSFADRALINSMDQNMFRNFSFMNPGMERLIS

[4] = Solubility of the compound; assay type: physicochemical
[5] = Selectivity ratio of EC50 for PKCdelta C1B subdomain to EC50 for PKCtheta C1B subdomain
Summary of the method: (§2)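 Ratios of EC50 values, each taken from a modified-Hill fit of intrinsic tryptophan/tyrosine fluorescence quenching (excitation 280 nm, read at 350 nm) of the C1B subdomains in Tris/NaCl/DTT/ZnSO4 buffer, pH 7.2, at 25 °C.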

[6] = Selectivity ratio of EC50 for PKCepsilon C1B subdomain to EC50 for PKCtheta C1B subdomain; summary of the method: as §2

| Compound | EC50 [1] [µM] | EC50 [2] [µM] | EC50 [3] [µM] | solubility [4] | Ratio EC50 [5] | Ratio EC50 [6] |
| --- | --- | --- | --- | --- | --- | --- |
| CCCCOc1ccc(/C=C/c2cc(/C=C/c3ccc(O)c(OC)c3)n[nH]2)cc1OC | 16.1 | 21.6 | 15.8 |  |  |  |
| CCCCOc1ccc(/C=C/c2cc(/C=C/c3ccc(OCCCC)c(OC)c3)on2)cc1OC | 23.4 | 25.2 | 7.14 |  |  |  |
| CCCCCCCCOc1ccc(/C=C/c2cc(/C=C/c3ccc(OCCCCCCCC)c(OC)c3)on2)cc1OC |  |  |  | Insoluble |  |  |

Other lines, results leading:

| EC50 [1] [µM] | EC50 [2] [µM] | EC50 [3] [µM] | solubility [4] | Ratio EC50 [5] | Ratio EC50 [6] | Compound |
| --- | --- | --- | --- | --- | --- | --- |
| 11.8 | 11.5 | 3.16 |  | 3 | 3 | COc1cc(/C=C/c2cc(/C=C/c3ccc(O)c(OC)c3)on2)ccc1O |
| 18.8 | 15 | 7.25 |  | 2 | 2 | COc1cc(/C=C/c2cc(/C=C/c3ccc(O)c(OC)c3)[nH]n2)ccc1O [CURCUMIN PYRAZOLE] |
